# Experimental data reported in the array DNA melting data of Ke et al. (doi:10.1101/2024.01.08.574731).
# Legend:
# [1] = melting temperature; fluorescence melt of hairpins on a sequencing array, two-state fit, raised by 9.35 °C to match UV melts; details: sodium 0.088 M
# Method in brief: (§1)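 Cy3 signals were normalised both to pre-quench Cy3 and to control constructs. They came from library hairpins carrying annealed Cy3 and quencher oligos on a sequenced MiSeq flow cell, imaged in 50 mM Na-HEPES pH 8.0, 25 mM NaCl, in 2.5 °C steps up to 60 °C. Bootstrapped two-state fits gave melting temperature and folding enthalpy, and four replicates were combined by inverse variance. Fitted temperatures were then raised by 9.35 °C to match UV melts.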
# [2] = folding enthalpy; higher = less favourable; fluorescence melt of hairpins on a sequencing array, two-state fit; details: sodium 0.088 M
# Method in brief: as §1
Sequence,Tm [1] [°C],folding enthalpy [2] [kcal/mol]
GTCAGCTCGAAAGAGGAC (((..(((....)))))),33.4,-17.7
GTCAGGGCGAAAGCCGAC (((..(((....)))))),48.7,-14.7
GTCAGGGGAAACTCTGAC (((((.(....).))))),48.9,-33.4
GTCAGTCGAAAGACCGAC (((.(((....))).))),47.4,-22.1
GTCAGTGCGAAAGCAGAC (((..(((....)))))),39.6,-14.4
GTCAGTGGAAACGTTGAC ((((..(....)..)))),34.9,-21.1
GTCATAGGAAACTACGAC (((.(((....))).))),30.8,-16.5
GTCATAGGAAACTATGAC (((((((....))))))),55.9,-39.3
GTCATAGGAAACTGTGAC ((((.((....)).)))),46.4,-32.1
GTCATCGAAAGATCAGAC ((((((....)))..))),26.5,-16.7
GTCATCGAAAGATGAGAC ((((((....)))..))),40.7,-13.7
GTCATCGAAAGATGTGAC ((((((....)))..))),35.7,-13.4
GTCATCGAAAGATTTGAC ((((((....)))..))),29.4,-13.2
GTCATCTCGAAAGAGGAC (((..(((....)))))),39.4,-20.9
GTCATGCGAAAGCACGAC (((.(((....))).))),52.3,-27.5
GTCATGGCGAAAGCCGAC (((..(((....)))))),42.6,-13.4
GTCATTGGAAACAATGGC (.(((((....))))).),47.6,-28.6
GTCCAACGAAAGTTGAC (((.(((....)))))),45,-14.7
GTCCAACGAAAGTTTGAC (((.(((....))).))),42,-27.7
GTCCAAGGAAACCTGGAC (((((.(....).))))),46.8,-27.7
GTCCACCGAAAGGTCGAC (((.(((....))).))),44,-27.2
GTCCACGGAAACACGGAC ((((..(....)..)))),37.2,-18.4
GTCCAGGGAAACCTGGGC (.(((((....))))).),56.5,-33.1

Sequence,Tm [1] [°C],folding enthalpy [2] [kcal/mol]
GTCCCAACGAAAGTTGAC (((..(((....)))))),25,-9.31
GTCCCAGGAAACCAGGAC ((((..(....)..)))),35.6,-21.2
GTCCCCCGAAAGGGAGAC (((.(((....))).))),56.6,-30.1
GTCCCCCGAAAGGGCGAC (((.(((....))).))),49.1,-21.6
GTCCCCCGAAAGGGGAC (((.(((....)))))),67.2,-19.9
GTCCCCGAAAGGGAGAC ((((((....))).))),53.7,-30
GTCCCCGAAAGGGATGAC ((((((....)))..))),44.8,-14.6
GTCCCCGAAAGGGGGGAC ((((((....)))..))),60.5,-11.7
GTCCCCGGAAACAGGGAC (((((.(....).))))),48.6,-39.9
GTCCCCGGAAACGGGAAC ((.((((....)))).)),46.4,-15.1
GTCCCCGGAAACGGGGGC (.(((((....))))).),68,-19.5
GTCCCGCGAAAGCGAGAC (((.(((....))).))),55.7,-32.5
GTCCCGCGAAAGCGTGAC (((.(((....))).))),52.9,-23.9
GTCCCGGGAAACCGGGGC (.(((((....))))).),64.3,-19
GTCCCTGAAAAGGGAC ((((((....)))))),67.7,-34.6
GTCCCTGGAAACAGGAAC ((.((((....)))).)),36.1,-21.6
GTCCCTGGAAACAGGGGC (.(((((....))))).),57.4,-27.5
GTCCGAGGAAACCCGGAC (((((.(....).))))),53.2,-40.5
GTCCGCCGAAAGGCTGAC (((.(((....))).))),57.3,-21.9
GTCCGCGAAAGCGCCGAC ((((((....)))..))),36.9,-11.1
GTCCGCGAAAGCGTTGAC ((((((....)))..))),36.8,-14.4
GTCCGCGGAAACACGGAC (((((.(....).))))),54.2,-42
GTCCGCGGAAACGCAGAC (((.(((....))).))),49.9,-21.5

Sequence,Tm [1] [°C],folding enthalpy [2] [kcal/mol]
GTCCGGCCGAAAGGCGAC (((..(((....)))))),41.7,-12.8
GTCCGGCGAAAGCCAGAC (((.(((....))).))),50.7,-27.5
GTCCGGGCGAAAGCCGAC (((..(((....)))))),44.3,-11.1
GTCCGGGGAAACCCAGAC (((.(((....))).))),42.8,-29.6
GTCCGGTCGAAAGACGAC (((..(((....)))))),38.5,-12.6
GTCCGTGGAAACACGAAC ((.((((....)))).)),39.7,-21
GTCCTACGAAAGTACGAC (((.(((....))).))),35.2,-24.9
GTCCTAGGAAACTGGGAC ((((.((....)).)))),49.4,-37.8
GTCCTATCGAAAGATGAC (((..(((....)))))),23.4,-8.25
GTCCTCGAAAGAGAAGAC ((((((....)))..))),32.2,-19.8
GTCCTCGAAAGAGCTGAC ((((((....)))..))),29.5,-12.4
GTCCTCGAAAGAGGAGAC ((((((....)))..))),47.8,-10.2
GTCCTCGAAAGAGTGAC ((((((....))).))),46.3,-25.7
GTCCTCGAAAGAGTTGAC ((((((....)))..))),31.2,-10.7
GTCCTGCGAAAGCAAGAC (((.(((....))).))),48.1,-23.3
GTCGAACGAAAGTTAGAC (((.(((....))).))),52.6,-33.1
GTCGAACGAAAGTTGGAC (((.(((....))).))),50.6,-46.4
GTCGAAGGAAACTTCAAC ((.((((....)))).)),26.9,-12.4
GTCGAAGGAAACTTTGAC (((.(((....))).))),44.5,-31.1
GTCGACGAAAGTCGAGAC ((((((....)))..))),51.9,-9.56
GTCGACGAAAGTCGCGAC ((((((....)))..))),57.4,-12.6
GTCGAGCGAAAGCTGGAC (((.(((....))).))),56.1,-28.9
GTCGAGCGAAAGCTTGAC (((.(((....))).))),63.9,-35.4

Sequence,Tm [1] [°C],folding enthalpy [2] [kcal/mol]
GTCGAGGAAACTCGAC ((((((....)))))),63.3,-45.2
GTCGAGGCGAAAGCCGAC (((..(((....)))))),51,-9.98
GTCGAGGGAAACCTCGGC (.(((((....))))).),57.3,-35.8
GTCGAGGGAAACCTTGAC (((.(((....))).))),48.7,-38.5
GTCGAGGGAAACTTCGAC (((((.(....).))))),49.6,-42.6
GTCGAGGGAAACTTCGGC (.(((.(....).))).),36.4,-24.6
GTCGAGTCGAAAGACGAC (((..(((....)))))),47,-10.7
GTCGATCGAAAGATGAC (((.(((....)))))),43.7,-26.9
GTCGATGGAAACATCAAC ((.((((....)))).)),34.7,-17.6
GTCGCAACGAAAGTTGAC (((..(((....)))))),29.4,-12.1
GTCGCAGGAAACCGCGAC (((((.(....).))))),58.9,-43.1
GTCGCAGGAAACTGTGGC (.(.(((....))).).),42.8,-29.9
GTCGCCGAAAGGCATGAC ((((((....)))..))),40.7,-13.2
GTCGCCGAAAGGCCCGAC ((((((....)))..))),37.4,-11.6
GTCGCCGAAAGGCCGGAC ((((((....)))..))),41.6,-13.1
GTCGCCGGAAACAGCGAC (((((.(....).))))),54.9,-44.9
GTCGCCGGAAACGGTGAC (((.(((....))).))),63.7,-41.5
GTCGCGGCGAAAGCCGAC (((..(((....)))))),42.2,-7.7
GTCGCTCGAAAGAGAGAC (((.(((....))).))),58.4,-42.9
GTCGCTGGAAACAGTGAC (((.(((....))).))),54.9,-50.4
GTCGCTGGAAACGGCGAC (((((.(....).))))),65.7,-43.8
GTCGGAGAAATCCGAC ((((((....)))))),61.7,-35.7
